Reference: ChEMBL document CHEMBL1140016, “Arylpropanolamines: selective beta3 agonists arising from strategies to mitigate phase I metabolic transformations” (Bioorg Med Chem Lett, 2007)

Assays:
[1] = target: T1, Beta-3 adrenergic receptor (Homo sapiens, UniProt P13945); assay: Displacement of [125I]iodocyanopindolol from cloned human adrenergic beta-3 receptor expressed in CHO cells; format: cell-based
Target sequence in this assay (P13945 whole entry): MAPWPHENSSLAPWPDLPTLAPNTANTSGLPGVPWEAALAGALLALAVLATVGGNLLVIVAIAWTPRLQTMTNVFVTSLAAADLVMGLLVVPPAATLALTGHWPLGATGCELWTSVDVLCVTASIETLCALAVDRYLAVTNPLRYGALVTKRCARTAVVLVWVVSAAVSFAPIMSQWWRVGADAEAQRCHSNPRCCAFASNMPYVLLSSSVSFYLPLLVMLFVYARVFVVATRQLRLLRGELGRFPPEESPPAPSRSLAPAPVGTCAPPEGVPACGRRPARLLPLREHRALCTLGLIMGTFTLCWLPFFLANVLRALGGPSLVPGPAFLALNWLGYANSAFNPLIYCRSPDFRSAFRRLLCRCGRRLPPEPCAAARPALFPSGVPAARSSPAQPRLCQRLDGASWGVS

[2] = target: T1, Beta-3 adrenergic receptor; assay: Intrinsic activity at human cloned adrenergic beta3 receptor expressed in CHO cells assessed as cAMP accumulation relative to isoproterenol; format: functional, cell-based
Target sequence in this assay (P13945 whole entry, looked up): as the sequence (P13945 whole entry) above

Homo sapiens [3] = species: Homo sapiens; assay: Selectivity ratio of Ki for human adrenergic beta-1 receptor to Ki for human adrenergic beta-3 receptor
Homo sapiens [4] = species: Homo sapiens; assay: Selectivity ratio of Ki for adrenergic beta2 receptor Ki for adrenergic beta-3 receptor
[5] = target: Beta-1 adrenergic receptor (Homo sapiens, UniProt P08588); assay: Displacement of [125I]iodocyanopindolol from human cloned adrenergic beta-1 receptor expressed in CHO cells; format: cell-based
[6] = target: Beta-2 adrenergic receptor (Homo sapiens, UniProt P07550); assay: Displacement of [125I]iodocyanopindolol from human cloned adrenergic beta-2 receptor expressed in CHO cells; format: cell-based
African green monkey [7] = assay: Effect on potassium levels in African green monkey serum at 0.1 mg/kg, iv; format: functional, Chlorocebus sabaeus; design: unit not given beside the values
Summary of the method: (§1)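 Single iv dose given to ketamine-sedated African green monkeys, either 0.1 or 0.5 mg/kg as the line states. Three read-outs were recorded after dosing: change in serum free fatty acids (β3 lipolysis), change in serum K+ (a decrease is β2-mediated) and change in heart rate (β1/β2 tachycardia). Changes were tested for significance at P < 0.05.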

African green monkey [8] = assay: Effect on tachycardia in African green monkey assessed as change in heart rate at 0.1 mg/kg, iv; format: functional, Chlorocebus sabaeus; summary of the method: as §1
African green monkey [9] = assay: Effect on lipolysis in iv dosed African green monkey; format: functional; conditions: Chlorocebus sabaeus
Summary of the method: (§2)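 Compounds were given iv to ketamine-sedated African green monkeys across a range of doses. Lipolysis ED50 (mg/kg) came from the rise in serum free fatty acids. Onset doses were the lowest doses giving a statistically significant rise in heart rate (β1) or fall in serum K+ (β2). Each margin is the onset dose divided by the lipolysis ED50.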

African green monkey [10] = assay: Ratio of serum potassium concentration to ED50 for lipolysis in African green monkey; format: functional, Chlorocebus sabaeus; summary of the method: as §2
African green monkey [11] = assay: Ratio of effect on tachycardia to ED50 for lipolysis in African green monkey; format: functional, Chlorocebus sabaeus; summary of the method: as §2
African green monkey [12] = assay: Effect on African green monkey assessed as change in free fatty acid level at 0.1 mg/kg, iv; format: functional, Chlorocebus sabaeus; summary of the method: as §1
[13] = target: Beta-1 adrenergic receptor (Cavia porcellus) (UniProt B0FL73); assay: Intrinsic activity at adrenergic beta-1 receptor in spontaneously beating guinea pig atria assessed as acceleration in contraction relative to isoproterenol
Beta-1 adrenergic receptor (Cavia porcellus), sequence (B0FL73 1-467): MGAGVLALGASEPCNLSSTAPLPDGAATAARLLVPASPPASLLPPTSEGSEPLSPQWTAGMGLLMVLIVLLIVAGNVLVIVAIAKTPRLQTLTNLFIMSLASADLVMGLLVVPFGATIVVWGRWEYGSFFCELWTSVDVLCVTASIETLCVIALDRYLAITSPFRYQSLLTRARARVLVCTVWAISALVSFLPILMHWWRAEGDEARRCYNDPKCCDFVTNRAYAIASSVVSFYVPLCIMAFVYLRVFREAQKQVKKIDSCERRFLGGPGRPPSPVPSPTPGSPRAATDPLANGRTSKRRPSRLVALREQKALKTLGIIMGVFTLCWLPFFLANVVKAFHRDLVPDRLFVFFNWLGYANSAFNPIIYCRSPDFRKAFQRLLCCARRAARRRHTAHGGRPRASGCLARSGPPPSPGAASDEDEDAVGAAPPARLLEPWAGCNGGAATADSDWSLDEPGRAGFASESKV

Beta-1 adrenergic receptor, sequence (P08588 whole entry): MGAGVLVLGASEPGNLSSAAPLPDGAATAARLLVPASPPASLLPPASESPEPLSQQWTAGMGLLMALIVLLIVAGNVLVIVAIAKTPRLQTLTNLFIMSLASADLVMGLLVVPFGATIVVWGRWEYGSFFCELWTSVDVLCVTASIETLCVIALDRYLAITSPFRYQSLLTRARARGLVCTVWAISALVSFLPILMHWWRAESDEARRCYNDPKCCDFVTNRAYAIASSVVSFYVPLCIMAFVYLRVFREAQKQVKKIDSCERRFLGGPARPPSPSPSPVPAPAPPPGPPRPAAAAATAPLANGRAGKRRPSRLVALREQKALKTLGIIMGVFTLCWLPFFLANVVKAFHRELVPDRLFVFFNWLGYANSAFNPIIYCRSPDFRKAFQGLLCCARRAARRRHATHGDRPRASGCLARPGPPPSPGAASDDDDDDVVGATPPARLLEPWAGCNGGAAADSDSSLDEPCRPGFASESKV
Beta-2 adrenergic receptor, sequence (P07550 whole entry): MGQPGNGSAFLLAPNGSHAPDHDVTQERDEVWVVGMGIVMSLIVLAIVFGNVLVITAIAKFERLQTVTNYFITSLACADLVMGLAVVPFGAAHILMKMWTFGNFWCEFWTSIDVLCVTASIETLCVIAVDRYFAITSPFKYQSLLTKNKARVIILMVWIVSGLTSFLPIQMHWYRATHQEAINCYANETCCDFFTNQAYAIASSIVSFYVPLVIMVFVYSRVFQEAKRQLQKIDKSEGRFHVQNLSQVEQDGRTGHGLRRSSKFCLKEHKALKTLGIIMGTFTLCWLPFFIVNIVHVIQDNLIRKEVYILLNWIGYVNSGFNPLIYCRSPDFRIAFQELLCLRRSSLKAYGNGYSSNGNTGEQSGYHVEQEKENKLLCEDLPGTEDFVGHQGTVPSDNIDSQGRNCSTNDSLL

Row | Structure (SMILES) | Ki [1] | Intrinsic activity [2] | Ratio Ki (Homo sapiens [3]) | Ratio Ki (Homo sapiens [4]) | Ki [5] | Ki [6] | further results
1 | COc1ccc(CNC[C@H](O)CCc2ccc(O)c(NS(C)(=O)=O)c2)cc1 | 3.7 µM | 42% | 1 | 1 |  |  | 
2 | CS(=O)(=O)Nc1cc(CC[C@@H](O)CN[C@H](Cc2ccccc2)c2ccc(OC(F)F)cc2)ccc1O | 0.88 µM | 40% | 38 | 7 |  |  | 
3 | COc1ccc(CCNCC(O)Cc2ccc(O)c(NS(C)(=O)=O)c2)cc1OC (stereo not drawn) | 7.3 µM | 35% | 0.6 | 0.1 |  |  | 
4 | COc1ccc([C@@H](Cc2ccccc2)NC[C@@H](O)Cc2ccc(O)c(NS(C)(=O)=O)c2)cc1 | 0.053 µM | 65% |  |  | 6 µM | 0.51 µM | 
5 | CS(=O)(=O)Nc1cc(C[C@@H](O)CN[C@@H](CCc2ccccc2)c2ccc(OC(F)F)c(OC(F)F)c2)ccc1O | 0.059 µM | 86% | 8 | 1 | 0.49 µM | 0.071 µM | 
6 | COc1ccc([C@@H](Cc2ccccc2Cl)NC[C@@H](O)Cc2ccc(O)c(NS(C)(=O)=O)c2)cc1OC | 0.007 µM | 65% | 58 | 13 |  |  | 
7 | CS(=O)(=O)Nc1cc([C@@H](O)CN[C@H](Cc2ccccc2)c2ccc(OC(F)F)cc2)ccc1O |  | 107% |  |  |  |  | Activity (African green monkey [7]): 0.08; Activity (African green monkey [8]): 26; ED50 (African green monkey [9]): 0.03 mg/kg; Ratio (African green monkey [10]): >25; Ratio (African green monkey [11]): 3; Activity (African green monkey [12]): 1.05
8 | COc1ccc(C(C)(C)NC[C@H](O)c2ccc(O)c(NS(C)(=O)=O)c2F)cc1 | 0.2 µM | 88% |  |  |  |  | 
9 | COc1cccc([C@H](CCc2ccccc2)NC[C@H](O)Cc2ccc(O)c(NS(C)(=O)=O)c2)c1 | 0.39 µM | 44% | 1 | 0.5 | 0.57 µM | 0.2 µM | 
10 | CS(=O)(=O)Nc1cc([C@@H](O)CN)ccc1O | 17 µM | 93% |  |  |  |  | 
11 | CS(=O)(=O)Nc1cc(C[C@H](O)CN[C@H](Cc2ccccc2)c2ccc(OC(F)F)c(OC(F)F)c2)ccc1O | 0.019 µM | 60% |  |  | 0.69 µM | 0.102 µM | Intrinsic activity [13]: 0%
12 | COc1ccc([C@@H](Cc2ccccc2)NC[C@H](O)Cc2ccc(O)c(NS(C)(=O)=O)c2)cc1OC | 0.025 µM | 43% |  |  | > 10 µM | 1.5 µM | Intrinsic activity [13]: 0%
13 | CS(=O)(=O)Nc1c(O)ccc([C@@H](O)CN)c1F | 120 µM | 0% |  |  |  |  | 
14 | COc1ccc(C(C)(C)NC[C@H](O)c2ccc(O)c(NS(C)(=O)=O)c2)cc1 | 0.007 µM | 86% |  |  |  |  | 
15 | COc1ccc([C@H](CCc2ccc(Cl)cc2)NC[C@H](O)Cc2ccc(O)c(NS(C)(=O)=O)c2)cc1OC | 0.012 µM | 89% | 88 | 10 | 1.05 µM | 0.12 µM | Activity (African green monkey [7]): -0.32; Activity (African green monkey [8]): 32; Activity (African green monkey [12]): 0.87
16 | COc1cccc([C@@H](Cc2ccccc2)NC[C@H](O)Cc2ccc(O)c(NS(C)(=O)=O)c2)c1 | 1.1 µM | 27% |  |  | > 10 µM | 2.7 µM | Intrinsic activity [13]: 0%
17 | COc1ccc([C@@H](Cc2ccccc2)NC[C@@H](O)Cc2ccc(O)c(NS(C)(=O)=O)c2)cc1O | 0.008 µM | 70% |  |  | 3.2 µM | 1.07 µM | 
18 | COc1ccc([C@H](NC[C@H](O)c2ccc(O)c(NS(C)(=O)=O)c2)C(=O)Nc2ccccc2)cc1 (stereo in doubt; 1a) |  | 119% |  |  |  |  | 
19 | CS(=O)(=O)Nc1cc(C[C@H](O)CN[C@H](Cc2ccccc2)c2ccc(Cl)c(Cl)c2)ccc1O | 0.133 µM | 70% |  |  | 1.5 µM | 0.038 µM | 
20 | CS(=O)(=O)Nc1cc([C@@H](O)CNC(c2ccc(OC(F)F)cc2)c2ccc(OC(F)F)cc2)ccc1O |  |  |  |  |  |  | ED50 (African green monkey [9]): 0.08 mg/kg; Ratio (African green monkey [10]): >60; Ratio (African green monkey [11]): 6
